Bioassay records (PubChem)
Hits are enriched below; roughly 1.9% of the tested compounds scored in any of these assays.
core dimer inh – inhibitors of HCV core protein dimerization, primary screen, biochemical, TR-FRET, high-throughput | TR-FRET GST/Flag-core106 dimerization, 1536-well | inhibition, % at 5 µM | 0.33% of 300,000 active | AID 1899, 2009;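 active means inhibition above the mean of all tested compounds plus 3 SD, set per screening campaign, cut at about 45% in these data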
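System – GST-tagged and Flag-tagged HCV core protein residues 1-106 · Repeats – one well for each compound · Technique – TR-FRET 671 and 617 nm emission · Doses – one concentration, 5 µM, in 0.5% DMSO · Times – 4 h, 22.5 °C incubation · Also added – Eu donor and XL665 acceptor anti-tag antibodies · Measure – percent inhibition of core106 dimerization signal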
pCIP destab – p/CIP-EGFP fusion destabilizers, primary screen, fluorescence, F442A cells. Q05BA5. 16 h. decrease of EGFP signal, % at 10 µM. 0.01% of 290,000 active. AID 1984, 2009;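 active means EGFP signal decrease of at least 30% at 10 µM or well 3 SD below plate mean, unless failing retest; inactive means the rest, including hits failing retest or dose response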
GPR7 antag – GPR7 receptor antagonists, primary screen, cell-based, fluorescence, single concentration; Neuropeptides B/W receptor type 1 (Homo sapiens), P48145; inhibition, % at 4.4 µM; 1.1% of 290,000 active; AID 1861, 2009; GPR7-expressing cells, fluorescence antagonist assay; in the data active means inhibition above about 16%, passing the limit was not always enough;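 further: cells stimulated with the agonist NPW; 0% = agonist with vehicle and 100% = vehicle without agonist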
Target sequence (P48145 whole entry, looked up): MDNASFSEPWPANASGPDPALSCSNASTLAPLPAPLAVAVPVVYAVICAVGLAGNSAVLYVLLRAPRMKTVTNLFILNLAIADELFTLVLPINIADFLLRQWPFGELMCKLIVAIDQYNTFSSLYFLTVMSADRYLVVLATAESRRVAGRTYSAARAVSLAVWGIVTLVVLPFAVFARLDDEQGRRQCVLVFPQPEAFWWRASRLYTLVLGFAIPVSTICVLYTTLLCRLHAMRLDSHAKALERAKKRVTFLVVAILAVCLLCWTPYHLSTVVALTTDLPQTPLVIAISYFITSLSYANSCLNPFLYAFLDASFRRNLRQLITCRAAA
HCV NS3 hel inh – inhibitors of HCV NS3 helicase, primary screen, biochemical, Cy5 molecular beacon fluorescence; Hepatitis C virus NS3 helicase; NS3 helicase DNA unwinding; inhibition, % at 10.9 µM; 0.56% of 290,000 active; AID 1800, 2009;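 active means inhibition above the mean of all tested compounds plus 3 SD, set per campaign, cut at about 35% in these data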;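 further: 0% = DMSO wells and 100% = thioflavine S control wells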
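Test system: hepatitis C virus NS3 helicase domain fragment enzyme. Also added: annealed dual-labelled DNA beacon duplex, ATP-started. Timing: 60 min unwinding reaction at 25 °C after ATP addition. Technique: Cy5 fluorescence. Measure: % inhibition of unwinding.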
DNA FID counter – compounds displacing fluorescent DNA intercalator, primary screen, artefact control for HCV NS3 helicase inhibitor project, biochemical, FID fluorescence; DNA fluorescent intercalator displacement; 0.17% of 290,000 active; AID 1845, 2009; inhibition, % at 7.9 µM; in the data active means inhibition above about 37%;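 further: 0% = vehicle and 100% = reference compound; higher means more ethidium bromide displaced from hairpin DNA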
GPR7 antag cf – GPR7 receptor antagonists, confirmation, cell-based, fluorescence, single concentration | GPR7-expressing cells, calcium fluorescence antagonist mode | inhibition, % at 4.4 µM | AID 1952, 2009 | 52% of 2,400 active | shares compounds with GPR7 antag; in the data active means inhibition above about 24%;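 further: stimulated with the GPR7 agonist NPW; 0% = agonist plus vehicle and 100% = vehicle alone without agonist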
MCHR1 antag – MCHR1 antagonists in cells, counter-screen for GPR7 antagonist project, cell-based, fluorescence, human | shares compounds with GPR7 antag | inhibition, % at 4.4 µM | AID 2148, 2009 | MCHR1-expressing cells, fluorescence antagonist assay | 62% of 2,400 active; in the data active means inhibition above about 22%;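 further: 0% = vehicle with agonist and 100% = vehicle without agonist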
Starred values were filed as active, the others as inactive; nt = not tested or not shown.

SMILES	core dimer inh	pCIP destab	GPR7 antag	HCV NS3 hel inh	DNA FID counter	GPR7 antag cf	MCHR1 antag
CNC(=S)N(CCCN(C)C)Cc1cc2cc3c(cc2[nH]c1=O)OCCO3	-7.6	-0.4	-0.2	1.4	-0.1	nt	nt
COc1ccccc1C(=O)N/C(=C\c1ccccc1)C(=O)NCc1ccco1	-12.4	-21.6	-13.0	23.3	-23.6	nt	nt
CC1(C)CC(C(CCN(Cc2ccccc2)C(=O)c2ccco2)c2ccc(F)cc2)CCO1 (configuration not stated)	4.3	-2.2	31.1*	-2.0	-38.6	37.2*	60.5*
COc1cccc(C(=O)CC(C#N)c2ccc(F)cc2)c1 (configuration not stated)	4.4	-6.1	-8.7	-4.0	-13.7	nt	nt
CCCc1cc(=O)oc2c(CN3CCCC3)c(O)ccc12	5.4	10.1	-3.2	-4.7	3.0	nt	nt
Cc1ccccc1NC1=C(Cl)C(=O)OC1OC(=O)c1ccccc1C (configuration not stated)	5.4	-1.7	52.0*	9.3	-15.9	20.0	58.9*
CCCCSc1oc(-c2ccco2)nc1S(=O)(=O)c1ccccc1	6.9	-5.6	-8.1	-4.8	-26.2	nt	nt
c1ccc(CNc2ncnc3c2cnn3Cc2ccccc2)cc1	0.5	-11.8	27.7*	-14.2	-22.7	53.5*	50.7*
CC(NCCC(c1ccccc1)c1ccccc1)c1ccccc1 (configuration not stated)	0.9	-7.7	28.1*	-75.8	19.5	50.8*	54.6*
COc1ccc(/C=N/n2c(C3CCCCC3)n[nH]c2=S)c(OC)c1	10.4	6.6	-0.2	7.0	-30.5	nt	nt
COc1cc(OC)c(CN2CCc3c([nH]c4ccccc34)C2)cc1Br	-13.2	-2.9	28.7*	-43.6	2.2	21.3	4.8
c1ccc(C[C@H]2CN=C(Nc3ccccc3)N2CCCC2CCCC2)cc1	-1.3	-20.0	46.5*	-103.3	10.0	51.3*	34.2*
Cc1cccc(NC(=S)N(CCN(C)C)Cc2cc3cc(C)ccc3[nH]c2=O)c1	-3.0	-18.9	-2.8	-14.1	20.9	nt	nt
N=c1c2c(-c3ccccc3)c(-c3ccccc3)n(Cc3ccco3)c2ncn1Cc1ccco1	13.4	0.3	37.4*	-69.8	11.5	79.1*	99.9*
C=CCNc1oc(COc2ccc(C)cc2)nc1C#N	-4.0	8.0	24.2*	0.9	-8.7	6.6	16.7
CCC1CCCCN1S(=O)(=O)c1ccc(NC(=O)c2nc(S(C)(=O)=O)ncc2Cl)cc1 (configuration not stated)	12.6	-41.9	74.2*	-29.8	-32.0	90.4*	101.0*
COc1ccc(CNS(=O)(=O)c2ccc(S(=O)(=O)NC3CC3)cc2)cc1	-6.3	-19.6	27.4*	-6.5	-5.9	4.5	2.1
CCCCn1cnc2c(c(-c3ccccc3)c(-c3ccccc3)n2Cc2ccco2)c1=N	2.1	2.2	32.4*	-67.0	14.9	54.4*	96.8*
O=c1c2ccccc2sc2ccc(C#CC3(O)CCCCC3)cc12	4.0	nt	nt	nt	nt	nt	nt
COc1ccc(CC(=O)NNS(=O)(=O)c2ccc(F)cc2)cc1	3.4	-2.2	-4.9	-3.2	-2.0	nt	nt
COc1cc(-c2cc(C(=O)Nc3ccccc3N3CCOCC3)c3ccccc3n2)cc(OC)c1OC	4.6	-11.5	-9.5	-6.5	-2.9	nt	nt
Cc1ccc2cccc(OCC(=O)N3CCc4ccccc43)c2n1	0.2	-10.4	-4.7	-6.7	-12.2	nt	nt
COc1ccccc1N(CC(=O)N1CCOCC1)S(C)(=O)=O	-5.4	-6.7	-5.1	5.1	-3.3	nt	nt
CCOC(=O)c1ccc(N2CCCCC2)c(NS(=O)(=O)c2ccc(C)cc2)c1	6.7	-6.3	24.9*	-10.5	-21.1	15.0	61.9*
O=C(Cc1cccs1)N(Cc1cccs1)C1(C(=O)NC2CCCCC2)CCCCC1	9.8	-9.8	43.4*	5.3	-7.6	46.9*	61.1*
